Measurements pooled from the literature.
Lines come from different studies, so protocols differ. pIC50: −log10 of the molar value.
Cell line: COLO 205
Observed: cell growth or viability

COc1ccc(C(=O)/C=C/c2cccc(Cl)c2)cc1S(N)(=O)=O  inhibition (SRB; 10 µM): 165%
CC(C)[C@H](N)c1nc2cc(-c3ccnc(F)c3)sc2c(=O)[nH]1  pIC50 (MTT): 7.05
CC(C)C[C@H](NC(=O)[C@H](Cc1ccccc1)NC(=O)c1cnccn1)B(O)O  pIC50 (ATP luminescence): 7.66
Cc1cc(-c2cc3nc([C@@H](N)C(C)C)[nH]c(=O)c3s2)ccn1  pIC50 (MTT): 5.85
COc1c2ccoc2c(OCC=C(C)C)c2oc(=O)ccc12  pIC50 (MTT; 24 h): < 4.00
CC(C)[C@H](N)c1nc2cc(-c3ccncc3F)sc2c(=O)[nH]1  pIC50 (MTT): 7.61
COc1ccc(C(=O)/C=C/c2ccccc2Br)cc1S(N)(=O)=O  GI50 (SRB; 48 h): 2200 nM
COc1cccc(Oc2ccccc2NC(=O)CNC(=O)c2cccc3ccccc23)c1  GI50 (SRB; 48 h): 282 nM
COc1cc2ccc(=O)oc2cc1OC  pIC50 (MTT; 24 h): < 4.00
COc1cc(Nc2nccc(-c3cnn4nc(OC)ccc34)n2)cc(C(F)(F)F)c1  pIC50 (ATP luminescence): 6.29
